Screening data (PubChem)
CHOP inhibitor – inhibitors of CHOP promoter induction, primary screen, cell-based, unfolded protein response, luciferase reporter. CHO-K1 CHOP-promoter luciferase, tunicamycin-induced, 15-18 h. inhibition, % at 10 µM. hit rate 3.8% among 220,000. AID 2732, 2010;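 active = compounds that reduced the stress-induced luciferase reporter signal by more than about 70% of percent inhibition, limit read from the data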;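 also: 0% = tunicamycin plus vehicle and 100% = wells without tunicamycin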
MPTP inh – mitochondrial permeability transition pore inhibitors, primary screen, biochemical, isolated mouse mitochondria, absorbance; Ca2+ swelling absorbance, 30 min; inhibition, % at 10 µM; hit rate 1.4% among 360,000;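 active = inhibition of 50% or more, scaled per plate between neutral and stimulator controls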;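 also: 0% = DMSO wells given calcium and 100% = 1 mM EGTA wells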
WT yeast gro inh – growth inhibition of WT strain, primary screen, mitochondrial fusion inhibitor project, WT and mutant strains, chemical genetic; AID 1362, 2008; inhibition, % at 10 µM; hit rate 2.1% among 190,000; mitochondrial fusion phenotypic screen; in the data active = inhibition above about 58%; tested in S. cerevisiae
NR3A LBD binder – binders of NR3A ligand-binding domain, primary screen, biophysical, differential scanning fluorimetry, uHTS; NR3A LBD differential scanning fluorimetry, Tm shift; 0% = protein alone, 100% = glycine-bound protein; Tm shift relative to glycine control, % at 25 µM; hit rate 2.5% among 340,000; AID 1259313, 2017;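 active = melting temperature shift of at least 10% of the positive control shift, at one fixed dose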
Tb MetRS inh – T. brucei MetRS inhibitors, primary screen, biochemical, luminescence | purified T. brucei MetRS, ATP depletion, Kinase-Glo luminescence | methionyl-tRNA synthetase (Trypanosoma brucei brucei) | AID 624268, 2012 | inhibition, % at 11.9 µM | hit rate 0.4% among 360,000;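 active = inhibition above a per-plate cutoff of the control wells' mean inhibition plus 3 SD, cut at about 5.5% in these data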;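 also: 0% = DMSO wells median and 100% = median of wells with control inhibitor compound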
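Dosing: 11.9 µM single point; system: parasite MetRS enzyme; technique: luminescence of leftover ATP; times: 15 min enzyme-compound preincubation, 2 h reaction, 10 min detection, 25 °C; replicates: each compound tested once; read-out basis: percent inhibition relative to median high and low control wells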
EBV gp42 inh – Epstein-Barr virus gp42 inhibitors, primary screen, biochemical, uHTS, fluorescence polarization | inhibition, % (tested at 21.74 µM) | AID 1085, 2008 | Fluorescence polarization binding assay, mP read-out | hit rate 0.42% among 220,000; in the data active = inhibition above about 50%
Target sequence (Q1HVG2 whole entry, looked up): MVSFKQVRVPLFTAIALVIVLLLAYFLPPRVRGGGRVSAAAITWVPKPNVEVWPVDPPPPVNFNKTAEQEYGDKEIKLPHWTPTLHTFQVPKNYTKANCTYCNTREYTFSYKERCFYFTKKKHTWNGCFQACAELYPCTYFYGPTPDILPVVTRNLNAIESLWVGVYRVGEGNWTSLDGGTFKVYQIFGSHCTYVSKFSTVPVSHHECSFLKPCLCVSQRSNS
Active calls of the source: *; . = no result given. The list is not random: actives were taken first. Their share in the collection is about 6.4%.

SMILES	CHOP inhibitor	MPTP inh	WT yeast gro inh	NR3A LBD binder	Tb MetRS inh	EBV gp42 inh
CCOc1cc(/C=C/c2ccc3cccc([N+](=O)[O-])c3n2)cc(Cl)c1O	40	1	8	6	-1	5
COc1ccccc1C(=O)Nc1cccc(-c2cn3ccsc3n2)c1	-42	.	4	.	.	-12
CC(C)CNC(=O)c1ccccc1NC(=O)c1ccccc1N(C)S(C)(=O)=O	3	3	10	-2	0	-7
Cc1c(N)c(=O)n(-c2ccccc2)n1C	.	-3	.	-1	0	.
CCCCCCOc1ccc(NC(=O)CC2C(=O)N(CC)C(=S)N2Cc2ccco2)cc1 (stereo not drawn)	91*	9	62*	16*	0	12
COCc1nnc(SCC(=O)NCc2ccccc2)n1-c1ccccc1	11	-1	-3	.	0	-12
Cc1cc(Cl)ccc1OC(C)C(=O)Nc1ccc(C(=O)Nc2ccccc2C(=O)O)cc1 (stereo not drawn)	.	0	.	15*	0	.
Cc1cc2nc(-c3ccc(SCC(=O)Nc4ccc(S(=O)(=O)NC5CC5)cc4)nc3)[nH]c2cc1C	-16	10	11	32*	-1	-14
Cc1cccc(-c2nn(-c3ccccc3)cc2C(=O)NCC(c2cccs2)N2CCOCC2)c1 (stereo not drawn)	.	-2	.	-4	0	.
O=C(O/N=C1\CCCc2ccccc21)c1ccc(F)cc1	72*	1	22	1	-1	-8
CN(CC(=O)Nc1ccc(Cl)cc1)C(=O)c1ccc(NS(=O)(=O)c2ccc3[nH]c(=O)[nH]c3c2)cc1	.	0	.	-3	0	.
Cn1c(SCC(=O)N2CCOCC2)nnc1-c1cccc(NC(=O)c2ccccc2F)c1	5	0	-7	0	0	-18
O=C(CSc1nc(-c2ccco2)cc(C(F)(F)F)n1)Nc1ccccc1C(F)(F)F	77*	-2	-2	2	0	-13
CCCCCCCn1c2c(c(=N)c3ccccc31)CCC2	34	19	81*	-4	1	-17
Cc1cc(=O)nc2c3ccccc3n(CC(=O)NCCCN3CCCC3=O)n12	.	-1	.	0	-1	.
COc1ccc(N(C(=O)c2ccccc2C)S(=O)(=O)c2cccs2)cc1	-2	0	17	2	0	7
CC1(C)OC(=O)C2=C(C[C@@H](C3CCCCC3)O[C@H]2c2ccccc2)O1	.	1	.	.	-1	.
COCCn1c(N)c(C#N)c2nc3ccccc3nc21	18	-1	-5	-2	-1	-6
COc1ccc(C(=O)Nc2cc(C)c3c(=O)oc4ccccc4c3n2)cc1	88*	1	4	0	0	-15
CCOC(=O)C1CCCN(C/C(O)=C(\C#N)c2nc(-c3ccc(Cl)cc3)cs2)C1 (stereo not drawn)	52	8	-2	1	0	-17
C=CCc1c(C)nc(SCCC)[nH]c1=O	1	0	-2	0	0	-9
CCn1c(SCC(=O)O)nnc1-c1ccc(S(=O)(=O)N2CCCC2)cc1	.	-1	.	1	0	.
Cc1cccc(C)c1NC(=O)CN(C)C(=O)c1ccc(NS(=O)(=O)c2ccc3[nH]c(=O)[nH]c3c2)cc1	.	-1	.	13*	0	.
CC1Cc2ccccc2N1C(=O)CNc1ccccc1N1CCCCC1 (stereo not drawn)	74*	9	23	0	0	-20
O=C(NNC(=O)c1cc(-c2ccccc2)nc2ccccc12)Nc1cccc(Cl)c1	1	4	21	26*	0	22
SMILES	CHOP inhibitor	MPTP inh	WT yeast gro inh	NR3A LBD binder	Tb MetRS inh	EBV gp42 inh
CC(=O)N1CCc2cc(S(=O)(=O)NCCCN3CCCCC3)ccc21	.	-2	.	-3	0	.
Cc1ccc(NC(=O)Cc2ccc3c(c2)CCCC3)cc1C	72*	4	19	-5	0	-2
C=CCn1c(Cc2ccccc2)n[nH]c1=S	-4	0	8	-2	-1	-20
CC1(C)CC(=O)C2=C(C1)N(Cc1ccco1)C(=O)C2(O)C(F)(F)F (stereo not drawn)	14	-2	-1	68*	0	-7
O=C(COc1ccc(Cl)cc1)Nc1nnc(-c2ccc3c(c2)CCCC3)o1	87*	-3	68	-1	0	-5
CCOc1cc(CNC(C)(C)CO)cc(Br)c1OCc1ccc(Cl)cc1Cl	92*	7	88*	1	-1	-4
COc1cc(/C=N/NC(=O)c2ccccc2O)ccc1OCC(=O)Nc1ccccc1	.	-2	.	37*	-1	.
CSCCC(NS(=O)(=O)c1ccc(Cl)cc1)C(=O)OCC(=O)N(C(C)C)C(C)C (stereo not drawn)	52	-2	4	2	-1	12
O=Cc1ccc(OCCN2CCCC2=O)cc1	.	-2	.	0	-1	.
